From publication PMC6536312 (Bioorganic & medicinal chemistry, 2019)
Read-outs that look alike come from different tables or passages of the source.

Legend:
MDA-MB-231 cells = test: Cell viability study; format: cell-based, human
Outline: (§1)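 Cells were maintained in high-glucose GlutaMax DMEM with 10% heat-inactivated FBS. They were seeded at 20,000/well, left overnight in 5% FBS medium, then dosed in 1:9 DMSO/acetone against vehicle controls, redosed every 24 h for the 48 h and 72 h runs. Resazurin (0.02% in PBS) was added for 2-3 h, read at ex 560/em 590 nm. IC50 came from nonlinear regression of log concentration versus % control.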

Panc-1 cells = test: Cell viability study; format: cell-based, human
Outline: as §1

σ2 receptor [1] = biological target: T1, σ2 receptor (Rattus norvegicus, UniProt Q5U3Y7); settings: previously reported; cited from earlier work
T1 sequence (Q5U3Y7 1-176): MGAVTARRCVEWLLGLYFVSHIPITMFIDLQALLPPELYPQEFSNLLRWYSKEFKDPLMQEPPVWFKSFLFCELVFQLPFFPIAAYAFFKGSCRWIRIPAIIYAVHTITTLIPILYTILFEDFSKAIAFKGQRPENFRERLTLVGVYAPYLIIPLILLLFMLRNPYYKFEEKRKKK

σ2 receptor [2] = biological target: T1, σ2 receptor; test: Radioligand binding assay at sigma-2 receptor; settings: for fold lower affinity at the σ2 receptor than compound 3: vs compound 3
σ1 receptor = σ1 receptor (Cavia porcellus, UniProt Q60492); test: Radioligand binding assay at sigma-1 receptor
Chain of σ1 receptor (Q60492 whole entry): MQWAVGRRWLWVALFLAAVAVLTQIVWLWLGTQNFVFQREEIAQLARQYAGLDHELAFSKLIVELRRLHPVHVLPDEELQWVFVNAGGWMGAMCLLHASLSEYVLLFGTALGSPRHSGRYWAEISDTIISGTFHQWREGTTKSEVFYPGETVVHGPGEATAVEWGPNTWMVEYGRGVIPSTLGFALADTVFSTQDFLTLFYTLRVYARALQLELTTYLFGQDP

Question: For `N.N.[Cl][Pt][Cl]` [Cisplatin], which IC50 (MDA-MB-231 cells; read-out: IC50 (48 h), cell viability, MDA-MB-231, 48 h treatment) is on record?
Answer: 50 ± 9.8 µM

Question: And the IC50 (MDA-MB-231 cells; read-out: IC50 (72 h), cell viability, MDA-MB-231, 72 h treatment)?
Answer: 64.2 ± 4.3 µM

Question: For `O=C(CCCN1CCCN(c2ccc(Cl)cc2)CC1)c1ccc(F)cc1` [Compound 1, 4-(4-(4-chlorophenyl)-1,4-diazepan-1-yl)-1-(4-fluorophenyl)butan-1-one], which “IC50, cell viability” value (Panc-1 cells) is on record?
Answer: sub-micromolar

Question: What about the “Ki(σ1)/Ki(σ2)” value (σ2 receptor [1]) of the same molecule?
Answer: 4.3

Question: For `O=C1c2ccc(F)cc2CC1CCN1CCCN(c2ccc(Cl)cc2)CC1` (stereo not shown) [Compound 3], which “fold higher affinity for σ2 receptor compared to compound 1” value (σ2 receptor [2]; vs compound 1) is on record?
Answer: greater than 9 fold

Question: What about the “fold lower affinity for the σ1 receptor compared to compound 1” value (σ1 receptor; vs compound 1) of the same molecule?
Answer: more than 2 fold

Question: With `O=C1c2ccccc2CC1CCN1CCCN(c2ccc(Cl)cc2)CC1` (stereo not shown) [Compound 4, 2-(2-(4-(4-chlorophenyl)-1,4-diazepan-1-yl)ethyl)-2,3-dihydro-1H-inden-1-one] as the molecule, how does the “fold lower affinity at the σ2 receptor than compound 3” value (σ2 receptor [2]) read?
Answer: over 7 fold

Question: What about the “fold higher affinity than compound 3 at the σ1 receptor” value (σ1 receptor; vs compound 3) of the same molecule?
Answer: 3 fold

Question: Which “fold lower affinity at the σ2 receptor than compound 3” value (σ2 receptor [2]) does the source give for `O=C1c2ccc(Cl)cc2CC1CCN1CCCN(c2ccc(Cl)cc2)CC1` (stereo not shown) [Compound 8, 5-chloro-2-(2-(4-(4-chlorophenyl)-1,4-diazepan-1-yl)ethyl)-2,3-dihydro-1H-inden-1-one] here?
Answer: over 31 fold

Question: Which “IC50, cell viability” value (Panc-1 cells) does the source give for `O/N=C(\CCCN1CCCN(c2ccc(Cl)cc2)CC1)c1ccc(F)cc1` [Compound 12, 4-(4-(4-chlorophenyl)-1,4-diazepan-1-yl)-1-(4-fluorophenyl)butan-1-one oxime] here?
Answer: sub-micromolar
